Measured values gathered from unrelated publications.
Protocols differ between the studies behind these lines.
Organism: Micrococcus luteus
Read-out: microbial growth

Structure (SMILES) | method | strain | time | MIC
O=C1NC(=S)N/C1=C\c1ccc(-c2ccc(N(c3ccccc3)c3ccccc3)cc2)c2ccccc12 | broth dilution | ATCC10240 | – | > 1000 mg/L
CN(C)[C@@H]1C(O)=C(C(N)=O)C(=O)[C@@]2(O)C(O)=C3C(=O)c4c(O)cccc4[C@@](C)(O)[C@H]3C[C@@H]12 | – | – | – | 2 mg/L
CC1=NN(CNc2ccccn2)C(=O)C1=NNn1c(-c2ccccc2)nc2ccccc2c1=O | broth dilution | – | 24 h | 110 µM
C/C=C(\C)c1cc(OC(=O)c2c(C)c(Cl)c(O)c(Cl)c2O)c(C)c(O)c1C(=O)O | broth dilution | ML01 | – | 64 mg/L
O=C1NC(=S)S/C1=C\c1ccc(-c2ccc(N(c3ccccc3)c3ccccc3)cc2)cc1 | broth dilution | ATCC10240 | – | 31.1 mg/L
CC1=NN(CNC(=O)c2ccccn2)C(=O)C1=NNn1c(-c2ccccc2)nc2ccccc2c1=O | broth dilution | – | 24 h | 52 µM
C/C=C(\C)c1cc(O)c(C)c(OC(=O)c2c(C)cc(O)c(Cl)c2O)c1 | broth dilution | ML01 | – | 4 mg/L
O=C(O)CN1C(=O)/C(=C/c2ccc(-c3ccc(N(c4ccccc4)c4ccccc4)cc3)cc2)SC1=S | broth dilution | ATCC10240 | – | 0.98 mg/L
CC(=O)NCN1N=C(C)C(=NNn2c(-c3ccccc3)nc3ccccc3c2=O)C1=O | broth dilution | – | 24 h | 59.9 µM
CC1(C)S[C@@H]2[C@H](NC(=O)[C@H](N)c3ccccc3)C(=O)N2[C@H]1C(=O)O | broth dilution | ML01 | – | 0.13 mg/L
